# Test results reported in ChEMBL document CHEMBL3217724, “Synthesis and evaluation of a series of benzothiophene acrylonitrile analogs as anticancer agents” (Medchemcomm, 2013).
# Key:
# Format in all cases: functional
# [1] = system: 786-0; assay: Growth inhibition of human 786-0 cells
# Procedure, shortened: (§1)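 NCI 60-human-cancer-cell-line panel, five-dose screen after a preliminary screen. GI50 is the molar concentration giving 50% growth inhibition.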
# [2] = system: HCT-116; assay: Growth inhibition of human HCT116 cells; procedure, shortened: as §1
# [3] = Growth inhibition of human SF295 cells; conditions: SF-295; procedure, shortened: as §1
# [4] = system: CAKI-1; assay: Growth inhibition of human Caki1 cells; procedure, shortened: as §1
# [5] = system: SR; assay: Growth inhibition of human SR cells
# Procedure, shortened: (§2)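 NCI 60-cell-line panel, five-dose screen; GI50 is the molar concentration giving 50% growth inhibition.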
# [6] = Growth inhibition of human RXF393 cells; conditions: RXF 393; procedure, shortened: as §1
# [7] = system: PC-3; assay: Growth inhibition of human PC3 cells; procedure, shortened: as §1
# [8] = Growth inhibition of human OVCAR4 cells; conditions: OVCAR-4; procedure, shortened: as §1
# [9] = system: NCI-H23; assay: Growth inhibition of human NCI-H23 cells; procedure, shortened: as §1
# [10] = system: NCI-H322M; assay: Growth inhibition of human NCI-H322M cells; procedure, shortened: as §1
# [11] = Growth inhibition of human LOXIMVI cells; conditions: LOX IMVI; procedure, shortened: as §1
# [12] = system: SW-620; assay: Growth inhibition of human SW620 cells; procedure, shortened: as §2
# [13] = Growth inhibition of human SF539 cells; conditions: SF-539; procedure, shortened: as §1
# [14] = Growth inhibition of human HCT15 cells; conditions: HCT-15; procedure, shortened: as §1
# [15] = system: NCI-H522; assay: Growth inhibition of human NCI-H522 cells; procedure, shortened: as §1
# [16] = system: HOP-62; assay: Growth inhibition of human HOP62 cells; procedure, shortened: as §1
# [17] = system: NCI-H226; assay: Growth inhibition of human NCI-H226 cells; procedure, shortened: as §1
# [18] = system: HL-60(TB); assay: Growth inhibition of human HL-60(TB) cells; procedure, shortened: as §1
# [19] = Growth inhibition of human Hs578T cells; conditions: Hs-578T; procedure, shortened: as §1
# [20] = system: SK-MEL-5; assay: Growth inhibition of human SK-MEL-5 cells; procedure, shortened: as §1
# [21] = system: TK-10; assay: Growth inhibition of human TK10 cells; procedure, shortened: as §2
# [22] = system: SNB-75; assay: Growth inhibition of human SNB75 cells; procedure, shortened: as §2
# [23] = Growth inhibition of human OVCAR3 cells; conditions: OVCAR-3; procedure, shortened: as §1
# [24] = system: Malme-3M; assay: Growth inhibition of human MALME-3M cells; procedure, shortened: as §1
# [25] = Growth inhibition of human BT549 cells; conditions: BT-549; procedure, shortened: as §1
# [26] = system: CCRF-CEM; assay: Growth inhibition of human CCRF-CEM cells; procedure, shortened: as §1
# [27] = Growth inhibition of human OVCAR8 cells; conditions: OVCAR-8; procedure, shortened: as §1
# [28] = system: SK-OV-3; assay: Growth inhibition of human SKOV3 cells; procedure, shortened: as §2
# [29] = system: SNB-19; assay: Growth inhibition of human SNB19 cells; procedure, shortened: as §2
# [30] = system: COLO 205; assay: Growth inhibition of human COLO205 cells; procedure, shortened: as §1
# [31] = Growth inhibition of human UO31 cells; conditions: UO-31; procedure, shortened: as §2
# [32] = system: MDA-MB-231; assay: Growth inhibition of human MDA-MB-231 cells; procedure, shortened: as §1
# [33] = system: HT-29; assay: Growth inhibition of human HT-29 cells; procedure, shortened: as §1
# [34] = Growth inhibition of human MOLT4 cells; conditions: MOLT-4; procedure, shortened: as §1
# [35] = system: T47D; assay: Growth inhibition of human T47D cells; procedure, shortened: as §2
# [36] = system: SF-268; assay: Growth inhibition of human SF268 cells; procedure, shortened: as §1
# [37] = system: ACHN; assay: Growth inhibition of human ACHN cells; procedure, shortened: as §1
# [38] = Growth inhibition of human NCI-ADR-RES cells; procedure, shortened: as §1
# [39] = system: SN12C; assay: Growth inhibition of human SN12C cells; procedure, shortened: as §2
# [40] = Growth inhibition of human UACC257 cells; conditions: UACC-257; procedure, shortened: as §2
# [41] = system: MCF7; assay: Growth inhibition of human MCF7 cells; procedure, shortened: as §1
# [42] = system: M14; assay: Growth inhibition of human M14 cells; procedure, shortened: as §1
# [43] = Growth inhibition of human EKVX cells; procedure, shortened: as §1
# [44] = system: A498; assay: Growth inhibition of human A498 cells; procedure, shortened: as §1
# [45] = system: KM12; assay: Growth inhibition of human KM12 cells; procedure, shortened: as §1
# [46] = Growth inhibition of human HCC2998 cells; conditions: HCC 2998; procedure, shortened: as §1
# [47] = system: NCI-H460; assay: Growth inhibition of human NCI-H460 cells; procedure, shortened: as §1
# [48] = system: U-251; assay: Growth inhibition of human U251 cells; procedure, shortened: as §2
# [49] = system: MDA-MB-435; assay: Growth inhibition of human MDA-MB-435 cells; procedure, shortened: as §1
# [50] = system: K562; assay: Growth inhibition of human K562 cells; procedure, shortened: as §1
# [51] = system: A549; assay: Growth inhibition of human A549 cells; procedure, shortened: as §1
# [52] = Growth inhibition of human HOP92 cells; conditions: HOP-92; procedure, shortened: as §1
# [53] = Growth inhibition of human OVCAR5 cells; conditions: OVCAR-5; procedure, shortened: as §1
# [54] = system: IGROV-1; assay: Growth inhibition of human IGROV1 cells; procedure, shortened: as §1
# [55] = system: SK-MEL-2; assay: Growth inhibition of human SK-MEL-2 cells; procedure, shortened: as §1
# [56] = Growth inhibition of human UACC62 cells; conditions: UACC-62; procedure, shortened: as §2
# [57] = system: DU-145; assay: Growth inhibition of human DU145 cells; procedure, shortened: as §1
# [58] = system: SK-MEL-28; assay: Growth inhibition of human SK-MEL-28 cells; procedure, shortened: as §1
# [59] = system: RPMI-8226; assay: Growth inhibition of human RPMI8226 cells; procedure, shortened: as §1
smiles,measurement,setting,value
COc1ccc(/C(C#N)=C/c2cc3ccccc3s2)cc1OC,GI50,[1],0.0337 µM
same,GI50,[2],0.0411 µM
same,GI50,[3],0.01 µM
same,GI50,[4],0.0827 µM
same,GI50,[5],0.01 µM
same,GI50,[6],0.0909 µM
same,GI50,[7],0.0297 µM
same,GI50,[8],> 0.1 µM
same,GI50,[9],0.0579 µM
same,GI50,[10],0.0315 µM
same,GI50,[11],0.0607 µM
same,GI50,[12],0.0242 µM
same,GI50,[13],0.0106 µM
same,GI50,[14],0.0482 µM
same,GI50,[15],0.01 µM
same,GI50,[16],0.047 µM
same,GI50,[17],> 0.1 µM
same,GI50,[18],0.0222 µM
same,GI50,[19],0.03 µM
same,GI50,[20],0.021 µM
same,GI50,[21],0.0452 µM
same,GI50,[22],0.0137 µM
same,GI50,[23],0.022 µM
same,GI50,[24],> 0.1 µM
same,GI50,[25],0.0283 µM
same,GI50,[26],0.0286 µM
same,GI50,[27],0.0251 µM
same,GI50,[28],0.0634 µM
same,GI50,[29],0.0444 µM
same,GI50,[30],0.0361 µM
same,GI50,[31],0.0187 µM
same,GI50,[32],0.0269 µM
same,GI50,[33],0.0318 µM
same,GI50,[34],0.0535 µM
same,GI50,[35],> 0.1 µM
same,GI50,[36],0.0452 µM
same,GI50,[37],0.0854 µM
same,GI50,[38],0.0105 µM
same,GI50,[39],0.0136 µM
same,GI50,[40],> 0.1 µM
same,GI50,[41],0.0478 µM
same,GI50,[42],0.0611 µM
same,GI50,[43],0.0908 µM
same,GI50,[44],0.0266 µM
same,GI50,[45],0.01 µM
same,GI50,[46],0.0665 µM
same,GI50,[47],0.0354 µM
same,GI50,[48],0.064 µM
same,GI50,[49],0.01 µM
same,GI50,[50],0.0354 µM
same,GI50,[51],0.07 µM
same,GI50,[52],> 0.1 µM
same,GI50,[53],0.05 µM
same,GI50,[54],0.0618 µM
same,GI50,[55],> 0.1 µM
same,GI50,[56],0.0459 µM
same,GI50,[57],0.0366 µM
same,GI50,[58],> 0.1 µM
same,GI50,[59],0.0298 µM
